CASP6 VEID inh: blocks human caspase-6 cleavage activity. P55212. purified caspase-6, Z-VEID-R110 cleavage fluorescence. inhibition, % at 12.5 µM. 0.53% of 350,000 active. AID 686996;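 active = mean inhibition across replicates at least about 35%, with every replicate also reaching that limit, limit read from the data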
Target sequence (P55212 24-179 limits assumed): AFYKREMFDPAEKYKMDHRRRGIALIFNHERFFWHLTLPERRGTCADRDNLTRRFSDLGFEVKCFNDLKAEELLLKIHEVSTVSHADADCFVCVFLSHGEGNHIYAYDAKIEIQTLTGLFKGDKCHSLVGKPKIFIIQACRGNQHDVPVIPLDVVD
Target sequence (P55212 194-293 limits assumed): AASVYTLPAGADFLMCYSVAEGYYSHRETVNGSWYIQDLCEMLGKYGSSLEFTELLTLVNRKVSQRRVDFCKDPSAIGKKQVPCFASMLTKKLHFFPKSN
UHRF1 MBD2 ctr: human UHRF1 methylated DNA binding inhibitors | Q96T88 | UHRF1 binding to methylated oligo, TR-FRET | inhibition, % at 4.4 µM | 0.75% of 370,000 active | AID 687016; in the data active = inhibition above about 21%;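 note: UHRF1 SRA domain binding a hemimethylated CpG hairpin DNA probe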
MBD2 inh: inhibitors of human MBD2 binding to methylated oligonucleotide | TR-FRET | inhibition, % at 4.4 µM | 0.31% of 370,000 active | AID 686964; in the data active = inhibition above about 13%
Target sequence (Q9UBB5 whole entry, looked up): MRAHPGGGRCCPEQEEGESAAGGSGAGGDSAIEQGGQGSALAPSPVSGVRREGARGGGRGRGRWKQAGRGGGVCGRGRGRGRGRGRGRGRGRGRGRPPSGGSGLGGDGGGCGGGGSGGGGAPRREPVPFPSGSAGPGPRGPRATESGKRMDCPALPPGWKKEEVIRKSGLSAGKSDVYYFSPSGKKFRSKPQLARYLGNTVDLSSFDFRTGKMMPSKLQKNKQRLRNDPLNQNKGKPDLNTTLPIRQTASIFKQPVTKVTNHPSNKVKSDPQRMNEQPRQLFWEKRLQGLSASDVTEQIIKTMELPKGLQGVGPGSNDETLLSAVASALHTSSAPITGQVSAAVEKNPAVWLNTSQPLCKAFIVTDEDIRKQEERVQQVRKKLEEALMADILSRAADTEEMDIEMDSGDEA
NSD2 inh: blocks human histone methyltransferase NSD2 | O96028 | NSD2 peptide methylation, AlphaScreen, 120 min | inhibition, % at 12.5 µM | 0.54% of 310,000 active; in the data active = inhibition above about 50%
TDP2 inh: blocks human TDP2 phosphodiesterase activity. O95551. recombinant TDP2, T5PNP hydrolysis, p-nitrophenol absorbance 415 nm. inhibition, % at 12.8 µM. 0.34% of 370,000 active;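 active = inhibition above the mean of all tested compounds plus 3 SD, set per campaign, cut at about 25% in these data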
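System – recombinant human TDP2 · Amount – 120 nM TDP2 per well · Buffer or medium – Mg2+-containing Tris-HCl buffer, pH 7.5 · Reagent – T5PNP substrate, 5 mM · Dosing – 12.8 µM single point, 1% DMSO · Incubation – 2 h at 37 °C · Measured by – epi absorbance · Read-out basis – percent inhibition · Benchmarks – high control without enzyme, low control DMSO plus TDP2 · Repeats – singlicate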
LEDGF integ inh: blocks HIV-1 LEDGF/p75-dependent DNA integration | 0.64% of 370,000 active | inhibition, % at 3.7 µM | TR-FRET IN-LEDGF/p75 DNA integration, Eu/Cy5;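 active = inhibition above the screen-wide mean plus 3 SD, cut at about 13% in these data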;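 note: signal is the Cy5 over europium emission ratio at 671 and 618 nm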
TDP2 confirm: confirmation of human TDP2 inhibitors. shares compounds with TDP2 inh. recombinant human TDP2, absorbance read-out. inhibition, % at 12.8 µM. 22% of 1,100 active. AID 743263; in the data active = inhibition above about 25%
IN multimer up: HIV-1 integrase multimerization activation, counter-screen; shares compounds with LEDGF integ inh; TR-FRET HIV-1 integrase multimerization, biochemical; activation, % at 7.7 µM; 17% of 2,000 active; in the data active = activation above about 8.9%
TRFRET interf: TR-FRET optical interference, LEDGF/p75 integration counter-screen; shares compounds with LEDGF integ inh; 2,000 tested, under 10 active; TR-FRET optical interference counterscreen, HIV-1 IN multimerization; inhibition, % at 7.7 µM;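 active = inhibition above the mean over all tested compounds plus 3 SD, which no compound reached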
IN-LEDGF confirm: LEDGF/p75-dependent HIV-1 integration inhibition, confirmation; shares compounds with LEDGF integ inh; TR-FRET LEDGF/p75-dependent HIV-1 integration, biochemical; inhibition, % at 3.7 µM; 36% of 2,000 active; in the data active = inhibition above about 14%
Alpha artifact: AlphaScreen assay artifact in NSD2 counter-screen. AID 1053174. AC35, µM (doses to about 10 µM). shares compounds with NSD2 inh. 9.4% of 1,500 active. AlphaScreen artifact counterscreen, preloaded methylated H4 peptide; call rule not given here
Numbers stand for hits; – = inactive; · = no result shown; ! = not active in a repeat. An excerpt weighted towards active compounds, which were near 1.9% of everything screened.

SMILES | CASP6 VEID inh | UHRF1 MBD2 ctr | MBD2 inh | NSD2 inh | TDP2 inh | LEDGF integ inh | TDP2 confirm | others
CC(C)CCNC(=O)c1c(N)n(Cc2ccc3c(c2)OCO3)c2nc3ccccc3nc12 | · | – | – | – | 45 | – | –
Cc1ccccc1[N+](=O)[O-] | – | – | – | · | – | – | ·
NNc1n[nH]c(=S)n1N | – | – | – | – | 33 | – | –
CC1=C2C[C@H]3[C@@H](CC=C4C[C@@H](O)CC[C@@]43C)[C@@H]2CC[C@]12O[C@@H]1C[C@H](C)CN[C@@H]1C2C (stereo not given in full) | – | · | · | · | · | · | ·
C/C(=N\NC(=O)c1ccccc1O)c1c(O)n(Cc2ccccc2)c(=O)[nH]c1=O | – | – | – | – | 28 | – | –
CCOC(=O)C1CCN(/C=C2/C(=O)NC(=O)N(Cc3ccco3)C2=O)CC1 | 55 | – | – | – | – | 14 | · | IN multimer up=–;TRFRET interf=–;IN-LEDGF confirm=–
CC[C@@H](CO)NC(=O)[C@@H]1C=C2c3cccc4c3c(cn4C)C[C@H]2N(C)C1 | 73 | – | – | · | 31! | 25! | – | IN multimer up=–;TRFRET interf=–;IN-LEDGF confirm=14
O=c1cc(C2CCNCC2)[nH][nH]1 | · | – | – | – | 56 | 19 | – | IN multimer up=–;TRFRET interf=–;IN-LEDGF confirm=–
COCCCn1c(N)c(C(=O)OCCOC)c2nc3ccccc3nc21 | · | – | – | 73 | 50 | 28 | – | IN multimer up=–;TRFRET interf=–;IN-LEDGF confirm=–;Alpha artifact=–
O=C1CC(=O)N(Cc2ccccc2)C(=S)N1 | – | – | – | – | 32 | – | –
O=C(O)[C@@H]1[C@@H](CO)[C@@H]2Cn3c(ccc(C4=CCCC4)c3=O)[C@H]1N2C(=O)Cc1ccccn1 | – | · | · | · | · | · | ·
Cc1ccc(-n2c(C)cc(/C=C3/C(=O)NC(=O)N(C)C3=O)c2C)cc1 | · | – | – | – | – | – | ·
C=C1C(=O)OC2CC(C)C3C=CC(=O)C3(C)C(O)C12 (stereo not given) | · | · | · | – | · | · | ·
COC1CCCCC1NCCc1ccccc1 (stereo not given) | – | – | – | – | 26 | – | –
N#Cc1cccc(-c2ccc([C@H]3[C@H]4CN(C(=O)Cc5ccncc5)CCCCN4[C@H]3CO)cc2)c1 | – | · | · | · | · | · | ·
CCOC(=O)c1c(NS(=O)(=O)c2ccccc2)n(CCCOC)c2nc3ccccc3nc12 | · | – | – | 68 | 91 | 20 | 73 | Alpha artifact=–
Cc1cc(/C=C2\C(=O)NC(=O)N(Cc3ccco3)C2=O)c(C)n1-c1ccc(O)cc1 | 69 | 36 | – | – | – | 53 | · | IN multimer up=–;TRFRET interf=–;IN-LEDGF confirm=21
C/C(=N\NC(=O)c1ccncc1)c1c(O)n(Cc2ccccc2)c(=O)[nH]c1=O | – | – | – | – | – | – | ·
COc1ccc(Cc2nccc3cc(OC)c(OC)cc23)cc1OC | 54 | – | – | · | – | 33 | · | IN multimer up=–;TRFRET interf=–;IN-LEDGF confirm=–
O=C1CC(c2cccnc2)=NN1c1ccccc1 | – | – | – | – | 46 | – | –
N#Cc1cccc(-c2ccc([C@@H]3[C@@H](CO)N4CCCCN(C(=O)Cc5ccccc5)C[C@H]34)cc2)c1 | – | · | · | · | · | · | ·
COc1ccc(C#Cc2ccc([C@H]3[C@H](CO)N4CCCCN(C(=O)Cc5ccncc5)C[C@@H]34)cc2)cc1 | – | · | · | · | · | · | ·
Cc1ccccc1-n1c(C)cc(/C=C2/C(=O)NC(=O)N(Cc3ccco3)C2=O)c1C | – | – | – | – | – | 49 | · | IN multimer up=–;TRFRET interf=–;IN-LEDGF confirm=–
CCCCNC(=O)c1c(N)n(CCCOC)c2nc3ccccc3nc12 | · | – | – | 106 | 36 | – | – | Alpha artifact=–
O=C1NC(=S)N(c2ccc(Cl)cc2)C(=O)/C1=C/N1CCN(C(=O)c2ccco2)CC1 | · | – | – | – | – | – | ·
SMILES | CASP6 VEID inh | UHRF1 MBD2 ctr | MBD2 inh | NSD2 inh | TDP2 inh | LEDGF integ inh | TDP2 confirm | others
C=C1C(=O)O[C@@H]2C[C@@H](C)[C@@H]3C=CC(=O)[C@@]3(C)[C@@H](OC(=O)CC(=O)O[C@H]3[C@@H]4C(=C)C(=O)O[C@@H]4C[C@@H](C)[C@@H]4C=CC(=O)[C@]43C)[C@H]12 | – | – | – | · | – | 25 | · | IN multimer up=–;TRFRET interf=–;IN-LEDGF confirm=59
CN1CCN(c2ccc(S(C)(=O)=O)cc2[N+](=O)[O-])CC1 | – | – | – | – | – | – | ·
CC(C)CNC(=O)c1c(N)n(Cc2ccc3c(c2)OCO3)c2nc3ccccc3nc12 | · | – | – | – | – | – | ·
COC(=O)[C@H]1[C@H](CO)[C@H]2Cn3c(ccc(C4=CCCC4)c3=O)[C@@H]1N2CC1CCCC1 | – | · | · | · | · | · | ·
O=C(Cc1ccncc1)N1CCCCN2[C@H](CO)[C@H](c3ccc(-c4ccncc4)cc3)[C@@H]2C1 | – | · | · | · | · | · | ·
Nc1c(C(=O)OCC2CCCO2)c2nc3ccccc3nc2n1Cc1cccs1 (stereo not given) | · | – | – | – | 31 | – | –
CCOC(=O)c1c(N)n(CCCOC(=O)c2ccco2)c2nc3ccccc3nc12 | · | – | – | – | – | – | ·
Cc1ccc(OCCn2cccc2/C=C2/C(=O)NC(=O)N(Cc3ccco3)C2=O)cc1 | 76 | 64 | – | – | – | 58 | · | IN multimer up=–;TRFRET interf=–;IN-LEDGF confirm=37
CCc1ccc(N2C(=O)NC(=O)/C(=C\c3cccn3CCOc3ccc(C(C)C)cc3)C2=O)cc1 | · | – | – | – | – | – | ·
O=C(O)[C@H]1[C@H](CO)[C@H]2Cn3c(ccc(-c4ccncc4)c3=O)[C@@H]1N2C(=O)C1CCCCC1 | – | · | · | · | · | · | ·
CC(C)OCCCNC(=O)c1c(N)n(Cc2cccs2)c2nc3ccccc3nc12 | · | – | – | – | – | – | ·
O=C(Cc1cccnc1)N1CCCCN2[C@H](CO)[C@@H](c3ccc(C#CC4CCCC4)cc3)[C@@H]2C1 | – | · | · | · | · | · | ·
N#Cc1cccc(-c2ccc([C@H]3[C@H]4CN(C(=O)Cc5cccnc5)CCCCN4[C@H]3CO)cc2)c1 | – | · | · | · | · | · | ·
O=C1NC(=O)C(Sc2ccccc2[N+](=O)[O-])C(=O)N1 | 38 | – | – | 85 | 51 | – | 33 | Alpha artifact=–
CN1CCN(c2ccc([N+](=O)[O-])c3no[n+]([O-])c23)CC1 | – | – | – | 97 | 25 | – | 26
CCCN1[C@@H]2c3ccc(-c4ccc(F)cc4)c(=O)n3C[C@H]1[C@H](CO)[C@H]2C(=O)OC | – | · | · | · | · | · | ·
Cc1cc(/C=C2\C(=O)NC(=O)N(Cc3ccco3)C2=O)c(C)n1-c1ccc(C(=O)O)cc1 | 71 | 52 | – | · | – | 48 | · | IN multimer up=–;TRFRET interf=–;IN-LEDGF confirm=–

Screening data: PubChem BioAssay, several laboratories
